Measured values: ChEMBL document CHEMBL4219143, “Synthesis, structure-activity relationships and preliminary mechanism study of N-benzylideneaniline derivatives as potential TLR2 inhibitors” (Bioorg Med Chem, 2018)
The source made the active and inactive calls. The rule behind the calls is not given here.

How the values were obtained:
[1] = biological target: Toll-like receptor 2 (Homo sapiens) (UniProt O60603); test: Antagonist activity at human TLR2 expressed in HEK-blue cells assessed as inhibition of Pam3CSK4-induced NF-kappaB activation-mediated SEAP production at 25 uM after 24 hrs by Quanti-blue-based assay; assay type: cell-based
How it was run: (§1)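 HEK-Blue hTLR2 cells in DMEM with 10% serum and antibiotics, plated at 4 × 10⁴ cells per well for 24 h. Medium then replaced with compound plus agonist for 24 h at 37 °C. Agonists (final): Pam₃CSK₄ 10 ng/ml (TLR1/2), Pam₂CSK₄ 10 ng/ml (TLR2/6), Poly I:C 10 µg/ml (TLR3). Supernatant mixed 1:1 with Quanti-Blue; SEAP read at OD 620 nm after 15–30 min.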

[2] = biological target: Toll-like receptor 2 (Homo sapiens) (UniProt O60603); test: Antagonist activity at human TLR2 expressed in HEK-blue cells assessed as inhibition of Pam3CSK4-induced NF-kappaB activation-mediated SEAP production at 50 uM after 24 hrs by Quanti-blue-based assay; assay type: cell-based; how it was run: as §1
TLR2/TLR6 (Homo sapiens) [3] = biological target: T1, TLR2/TLR6 (Homo sapiens) (UniProt O60603+Q9Y2C9); test: Antagonist activity at human TLR2/6 expressed in HEK-blue cells assessed as inhibition of Pam2CSK4-induced IL-8 mRNA expression at 100 uM preincubated for 1 hr followed by Pam2CSK4 induction measured after 1 hr by qRT-PCR method relative to control; assay type: cell-based
[4] = biological target: T2, Toll-like receptor 1/2 (Homo sapiens) (UniProt O60603+Q15399); test: Antagonist activity at human TLR1/2 expressed in HEK-blue cells assessed as inhibition of Pam3CSK4-induced IL-8 mRNA expression at 100 uM preincubated for 1 hr followed by Pam3CSK4 induction measured after 1 hr by qRT-PCR method relative to control; assay type: cell-based
[5] = biological target: Toll-like receptor 2 (Homo sapiens) (UniProt O60603); test: Antagonist activity at human TLR2 expressed in HEK-Blue cells assessed as inhibition of Pam3CSK4-induced TLR2 upregulation at 10 uM by Western blot analysis; assay type: cell-based
How it was run: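 HEK-Blue hTLR2 cells treated with compound and Pam₃CSK₄ at 400 ng/ml. Lysed in RIPA buffer with 1% PMSF; proteins run on SDS-PAGE and transferred to PVDF. Membranes blocked with 5% milk in TBST. Probed overnight at 4 °C with anti-TLR2 (1:250) and anti-GAPDH (1:2000), then HRP secondary (1:2500) 1 h at RT. Detected by ECL.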

[6] = biological target: Toll-like receptor 2 (Homo sapiens) (UniProt O60603); test: Antagonist activity at TLR2 in human PBMC assessed as inhibition of Pam3CSK4-induced TNFalpha signalling after 24 hrs by ELISA; assay type: cell-based
How it was run: (§2)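 Human PBMC seeded at 2.5 × 10⁵ cells per well in RPMI 1640 with 10% FBS and 1% penicillin/streptomycin. Cells treated with compound plus Pam₃CSK₄ 10 ng/ml for 24 h at 37 °C, 5% CO₂. Supernatants stored frozen at −80 °C. TNF-α measured by sandwich ELISA against recombinant human standards, each sample in triplicate.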

TLR2/TLR6 (Mus musculus) = TLR2/TLR6 (Mus musculus) (UniProt Q9QUN7+Q9EPW9); test: Antagonist activity at TLR2/TLR6 in mouse Raw 264.7 cells assessed as decrease in Pam2CSK4-induced iNOS levels at 40 uM after 24 hrs relative to positive control; assay type: cell-based
How it was run: (§3)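 Raw 264.7 cells in RPMI 1640 with 10% serum and antibiotics, plated at 8 × 10⁴ cells per well for 24 h. Compound and TLR agonist (Pam₃CSK₄ for TLR1/2, Pam₂CSK₄ for TLR2/6) added, then incubated 24 h. Nitric oxide in supernatant detected with DAN (0.05 mg/ml in 0.62 M HCl), 15 min in the dark.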

[7] = biological target: T2, Toll-like receptor 1/2 (Homo sapiens); test: Antagonist activity at human TLR1/2 expressed in HEK-blue cells assessed as inhibition of Pam3CSK4-induced NF-kappaB activation-mediated SEAP production at 25 uM after 24 hrs by Quanti-blue-based assay; assay type: cell-based; how it was run: as §1
[8] = biological target: Toll-like receptor 3 (Homo sapiens) (UniProt O15455); test: Antagonist activity at human TLR3 expressed in HEK-Blue assessed as inhibition of poly 1:C-induced NF-kappaB activation-mediated SEAP production at 25 uM after 24 hrs by Quanti-blue-based assay; how it was run: as §1
[9] = Cytotoxicity against HEK-Blue cells up to 100 uM after 24 hrs by MTT assay; assay type: cell-based; details: human
How it was run: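 HEK-TLR2 cells in DMEM with 10% FBS, plated at 4 × 10⁴ cells per well for 24 h. Compound plus Pam₃CSK₄ (final 10 ng/ml) added, then incubated 24 h. MTT (5 mg/ml in PBS) added for 3 h at 37 °C. Formazan dissolved in DMSO; absorbance read at 490 nm.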

TLR2/TLR6 (Homo sapiens) [10] = biological target: T1, TLR2/TLR6 (Homo sapiens); test: Antagonist activity at human TLR2/6 expressed in HEK-blue cells assessed as inhibition of Pam2CSK4-induced NF-kappaB activation-mediated SEAP production at 25 uM after 24 hrs by Quanti-blue-based assay; assay type: cell-based; how it was run: as §1
[11] = biological target: Toll-like receptor 2 (Homo sapiens) (UniProt O60603); test: Antagonist activity at TLR2 in human PBMC assessed as inhibition of Pam3CSK4-induced TNFalpha signalling at 10 uM after 24 hrs by ELISA relative to control; assay type: cell-based; how it was run: as §2
[12] = biological target: Toll-like receptor 2 (Mus musculus) (UniProt Q9QUN7); test: Antagonist activity at TLR2 in mouse Raw 264.7 cells assessed as decrease in Pam3CSK4-induced iNOS levels at 40 uM after 24 hrs relative to positive control; assay type: cell-based; how it was run: as §3
Toll-like receptor 2 (Mus musculus), sequence (Q9QUN7 whole entry): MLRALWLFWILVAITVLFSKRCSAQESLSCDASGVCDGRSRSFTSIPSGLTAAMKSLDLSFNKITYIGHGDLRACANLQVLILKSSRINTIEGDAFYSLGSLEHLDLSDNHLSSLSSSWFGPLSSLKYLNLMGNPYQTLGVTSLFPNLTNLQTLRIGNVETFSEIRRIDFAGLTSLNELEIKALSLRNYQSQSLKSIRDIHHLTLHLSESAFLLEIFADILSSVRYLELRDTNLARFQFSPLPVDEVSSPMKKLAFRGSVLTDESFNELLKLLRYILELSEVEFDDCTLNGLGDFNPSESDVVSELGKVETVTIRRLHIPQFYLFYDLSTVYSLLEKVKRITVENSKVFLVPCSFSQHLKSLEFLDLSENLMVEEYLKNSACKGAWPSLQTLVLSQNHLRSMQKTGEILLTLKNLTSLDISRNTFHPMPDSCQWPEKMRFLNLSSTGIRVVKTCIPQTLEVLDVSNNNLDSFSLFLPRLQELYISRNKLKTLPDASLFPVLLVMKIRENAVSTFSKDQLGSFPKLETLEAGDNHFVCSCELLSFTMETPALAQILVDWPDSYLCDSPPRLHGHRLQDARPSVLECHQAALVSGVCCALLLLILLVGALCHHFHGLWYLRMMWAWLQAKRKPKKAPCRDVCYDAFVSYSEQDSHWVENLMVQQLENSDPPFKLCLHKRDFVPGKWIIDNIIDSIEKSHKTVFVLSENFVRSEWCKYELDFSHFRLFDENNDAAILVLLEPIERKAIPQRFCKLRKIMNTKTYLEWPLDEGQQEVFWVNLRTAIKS

Toll-like receptor 2 (Homo sapiens), sequence (O60603 whole entry): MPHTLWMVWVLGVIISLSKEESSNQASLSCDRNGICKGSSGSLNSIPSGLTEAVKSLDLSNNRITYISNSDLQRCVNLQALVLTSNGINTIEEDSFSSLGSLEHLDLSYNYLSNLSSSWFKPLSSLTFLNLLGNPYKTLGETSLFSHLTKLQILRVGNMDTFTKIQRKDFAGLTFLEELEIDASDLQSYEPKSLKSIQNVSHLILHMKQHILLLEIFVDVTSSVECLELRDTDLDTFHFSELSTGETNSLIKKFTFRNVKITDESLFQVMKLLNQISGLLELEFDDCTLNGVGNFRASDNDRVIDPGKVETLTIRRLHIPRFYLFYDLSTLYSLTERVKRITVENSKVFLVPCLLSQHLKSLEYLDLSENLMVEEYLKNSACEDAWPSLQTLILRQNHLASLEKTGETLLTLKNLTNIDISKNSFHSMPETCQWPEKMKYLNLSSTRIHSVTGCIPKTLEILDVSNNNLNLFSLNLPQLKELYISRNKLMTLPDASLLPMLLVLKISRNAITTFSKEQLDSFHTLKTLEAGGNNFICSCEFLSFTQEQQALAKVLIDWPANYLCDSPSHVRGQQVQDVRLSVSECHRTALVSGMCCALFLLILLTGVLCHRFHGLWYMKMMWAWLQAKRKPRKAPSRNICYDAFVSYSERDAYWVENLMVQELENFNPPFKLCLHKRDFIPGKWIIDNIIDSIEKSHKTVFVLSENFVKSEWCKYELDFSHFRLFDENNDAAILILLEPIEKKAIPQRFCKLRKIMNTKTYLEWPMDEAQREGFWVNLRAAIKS
Toll-like receptor 3 (Homo sapiens), sequence (O15455 whole entry): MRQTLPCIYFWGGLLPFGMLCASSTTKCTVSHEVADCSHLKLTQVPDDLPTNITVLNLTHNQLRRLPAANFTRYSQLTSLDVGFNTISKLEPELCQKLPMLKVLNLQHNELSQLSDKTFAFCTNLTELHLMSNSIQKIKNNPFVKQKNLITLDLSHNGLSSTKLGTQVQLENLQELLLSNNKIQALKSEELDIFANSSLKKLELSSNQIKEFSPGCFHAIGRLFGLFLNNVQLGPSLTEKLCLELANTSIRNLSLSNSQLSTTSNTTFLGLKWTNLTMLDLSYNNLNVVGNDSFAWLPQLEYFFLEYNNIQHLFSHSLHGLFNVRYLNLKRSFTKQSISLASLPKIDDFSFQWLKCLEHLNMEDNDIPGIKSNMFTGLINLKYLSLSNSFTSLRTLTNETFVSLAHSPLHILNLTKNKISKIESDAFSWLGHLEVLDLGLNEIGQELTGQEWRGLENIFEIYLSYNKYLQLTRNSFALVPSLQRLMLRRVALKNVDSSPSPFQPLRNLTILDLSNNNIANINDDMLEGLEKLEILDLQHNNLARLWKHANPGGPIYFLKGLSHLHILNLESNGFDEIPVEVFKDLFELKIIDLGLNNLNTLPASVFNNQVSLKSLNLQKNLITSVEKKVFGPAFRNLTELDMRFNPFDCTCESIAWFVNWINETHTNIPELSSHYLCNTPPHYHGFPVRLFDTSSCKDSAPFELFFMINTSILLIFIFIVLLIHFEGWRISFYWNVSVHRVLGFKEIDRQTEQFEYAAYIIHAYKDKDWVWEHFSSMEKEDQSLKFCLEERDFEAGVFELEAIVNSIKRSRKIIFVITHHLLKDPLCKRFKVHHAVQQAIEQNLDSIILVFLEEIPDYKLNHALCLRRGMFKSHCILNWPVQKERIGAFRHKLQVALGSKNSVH

| Structure (SMILES) | inhibition [1] | inhibition [2] | other results |
| --- | --- | --- | --- |
| CCOc1cccc(/C=N/c2cccc(C(=O)O)c2)c1O | 6.93% | 19.4% |  |
| Cc1cccc(/N=C/c2cccc(O)c2O)c1C(=O)O | 15% | 21.2% |  |
| CCOc1cccc(/C=N/c2ccc(O)cc2)c1O | 5.77% | 75.7% |  |
| COc1cccc(/C=N/c2ccc(O)cc2)c1 | 0.74% | 56.4% |  |
| Cc1c(/N=C/c2ccc(C(F)(F)F)cc2)cccc1C(=O)O | 0% | 0% |  |
| O=C(c1ccccc1)c1ccccc1/N=C/c1c(O)ccc2ccccc12 | 2.72% | 0% |  |
| COc1cccc(/C=N/c2cccc(C(=O)O)c2C)c1O | 14.9% | 51.8% | inhibition (TLR2/TLR6 (Homo sapiens) [3]): > 50%; inhibition [4]: > 50% |
| O=C(O)c1ccc(C(F)(F)F)cc1/N=C\c1c[nH]c2ccccc12 | 0.33% | 5.77% |  |
| COc1ccc(/N=C/c2c(O)ccc3ccccc23)cc1 | 3.66% | 0% |  |
| COc1cccc(/C=N/c2cccc(C(=O)O)c2C)c1 | 0.99% | 1.61% |  |
| FC(F)(F)c1ccc(/C=N/c2ccc(-c3ccccc3)cc2)cc1 | 5.07% | 0.75% |  |
| COc1ccc(/N=C/c2cccc(O)c2O)cc1 | 17% | 44.9% |  |
| CCOc1cccc(/C=N/c2cccc(C(=O)O)c2C)c1O | 5.43% | 38% |  |
| COc1cc(/C=N/c2cc(N)cc(C(=O)O)c2)ccc1O | 0% | 0% |  |
| COc1ccc(/N=C/c2cccc(OC)c2O)cc1 | 3.77% | 45.6% |  |
| COc1cccc(/C=N/c2ccccc2C(=O)c2ccccc2)c1O | 1.86% | 30% |  |
| O=C(O)c1cccc(/N=C/c2c(O)ccc3ccccc23)c1 | 0% | 0% |  |
| COc1ccc(/N=C/c2ccc(O)c(OC)c2)cc1 | 0% | 0% |  |
| Oc1ccc2ccccc2c1/C=N/c1ccc(-c2ccccc2)cc1 | 5.35% | 1.41% |  |
| CCOc1cccc(/C=N/c2cccc(C)c2C(=O)O)c1O | 2.39% | 27.8% |  |
| CCOc1cccc(/C=N/c2ccc(-c3ccccc3)cc2)c1O | 24.2% | 64.1% |  |
| COc1ccc(/N=C/C=C/c2ccccc2)cc1 | 3.99% | 15.1% |  |
| COc1cc(/C=N/c2ccc(-c3ccccc3)cc2)ccc1O | 2.39% | 0% |  |
| CCOc1cccc(/C=N/c2ccccc2C(=O)c2ccc(Cl)cc2)c1O | 35.5% | 70.7% |  |
| COc1ccc(/N=C/c2cccc(OC)c2OC)cc1 | 0% | 0% |  |

| Structure (SMILES) | inhibition [1] | inhibition [2] | other results |
| --- | --- | --- | --- |
| COc1cccc(/C=N/c2ccc(-c3ccccc3)cc2)c1O | 23.3% | 75.3% |  |
| COc1cccc(/N=C/c2ccc(C(F)(F)F)cc2)c1 | 7.27% | 0.28% |  |
| Cc1c(/N=C/c2c(O)ccc3ccccc23)cccc1C(=O)O | 0% | 0% |  |
| COc1cccc(/C=N/c2ccc(-c3ccccc3)cc2)c1 | 0% | 0% |  |
| COc1cccc(/C=N/c2cccc(C(=O)O)c2)c1O | 0% | 23.7% |  |
| C(=C\c1ccccc1)/C=N/c1ccc(-c2ccccc2)cc1 | 5.63% | 3.1% |  |
| O=C(O)c1ccc(C(F)(F)F)cc1/N=C/c1c(O)ccc2ccccc12 | 2.53% | 0% |  |
| C(=N/c1ccc(-c2ccccc2)cc1)/c1c[nH]c2ccccc12 | 2.35% | 3.8% |  |
| Oc1ccc(/N=C/c2cccc3ccccc23)cc1 | 44% | 98.8% |  |
| COc1ccc(/N=C\c2c[nH]c3ccccc23)cc1 | 2.11% | 0% |  |
| C(=N\c1ccc(-c2ccccc2)cc1)/c1cccc2ccccc12 | 0% | 0% |  |
| COc1cc(/C=N/c2ccc(O)cc2)ccc1O | 7.51% | 62.7% |  |
| COc1cccc(/C=N/c2ccccc2C(=O)c2ccc(Cl)cc2)c1O | 66.8% | 95.1% | inhibition [5]: 50%; inhibition [6]: Dose-dependent effect; inhibition (TLR2/TLR6 (Mus musculus)): > 70%; inhibition [7]: Active; inhibition [8]: inactive; Activity [9]: Non-Toxic; inhibition (TLR2/TLR6 (Homo sapiens) [10]): Active; inhibition [11]: 90%; inhibition [12]: > 70% |
| Oc1ccc(/N=C/C=C/c2ccccc2)cc1 | 27.5% | 95.8% |  |
| COc1cccc(CNc2ccccc2C(=O)c2ccc(Cl)cc2)c1O | 0% | 19.2% |  |
| COc1cccc(/C=N/c2ccc(O)cc2)c1O | 14.9% | 91.1% |  |
| Cc1c(/N=C\c2c[nH]c3ccccc23)cccc1C(=O)O | 2.39% | 2.58% |  |
| Cc1c(/N=C/C=C/c2ccccc2)cccc1C(=O)O | 1.74% | 14.4% |  |
| O=C(c1ccc(Cl)cc1)c1ccccc1/N=C/c1c(O)ccc2ccccc12 | 3.09% | 22.9% |  |
| O=C(O)c1cccc(/N=C/c2cccc(O)c2O)c1 | 5% | 9.05% |  |
| CCOc1cccc(/C=N/c2ccccc2C(=O)c2ccccc2)c1O | 3.59% | 49% |  |
| COc1ccc(/N=C/c2cccc3ccccc23)cc1 | 5.21% | 1.97% |  |
| Cc1cccc(/N=C/c2c(O)ccc3ccccc23)c1C(=O)O | 0% | 0% |  |
| CCOc1cccc(/C=N/c2ccc(OC)cc2)c1O | 8.33% | 35.2% |  |
| Oc1ccc(/N=C/c2c(O)ccc3ccccc23)cc1 | 0% | 0% |  |
